Screens: PubChem, several laboratories
697 NFkB inh – lowers PMA/ionomycin-induced NF-kB signal in 697 B cells. 697 B-cell NF-kB luciferase reporter, 16 h. inhibition, % at 4 µM. 330,000 tested, 0.33% active. AID 435022; in the data active = inhibition above about 35%
CHOP UPR activ – apoptotic UPR (CHOP) activation; activation, % at 10 µM; CHO-CHOP luciferase reporter, luminescence; percent of tunicamycin response over DMSO baseline; 330,000 tested, 0.34% active;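 active = at 10 µM dose, activation of 40% or more, normalized to positive control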;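 also: 100% = tunicamycin at 10 µg/mL and 0% = DMSO alone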
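System: CHO-CHOP luciferase reporter cell line; amount: 500 cells/well; buffer or medium: F12 medium containing 10% fetal bovine serum; incubation: 6 h compound exposure at 37 °C after overnight seeding; measured by: luciferase luminescence after 10 min with Steady-Glo reagent; evaluation: % reporter activation, DMSO baseline versus tunicamycin full activation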
CHOP inh – inhibitors of CHOP induction in ER stress response; CHO-K1 CHOP-promoter luciferase, tunicamycin-induced, 15-18 h; inhibition, % at 10 µM; AID 2732; 220,000 tested, 3.8% active;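 active = compounds that reduced the stress-induced luciferase reporter signal by more than about 70% of percent inhibition, limit read from the data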;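 also: 0% = tunicamycin plus vehicle and 100% = wells without tunicamycin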
UPR XBP1 act – adaptive UPR (XBP1) activation. CHO-XBP1 luciferase reporter, IRE1-XBP1 UPR activation, luminescence; percent of tunicamycin response, DMSO as zero. activation, % at 20 µM. 330,000 tested, 0.33% active;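 active = versus positive control, 20 µM dose yields 30% or more activation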;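 also: 100% = tunicamycin at 10 µg/mL and 0% = DMSO only wells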
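assay system = CHO-XBP1 luciferase reporter cells | amount = 1000 cells/well | buffer or medium = F12 plus 10% FBS | compound dosing = single point, 20 µM final compound, 1% DMSO | incubation = 16-18 h cell attachment at 37 °C, then 6 h compound exposure | detection = Steady-Glo luminescence read | controls = tunicamycin 10 µg/mL and vehicle-only wells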
Jurkat NFkB inh – inhibitors of the PMA/ionomycin-induced NF-kB reporter in Jurkat cells; PMA/ionomycin-induced NF-kB luciferase reporter, luminescence; 330,000 tested, 0.53% active; inhibition, % at 4 µM; in the data active = inhibition above about 50%
UPR CHOP confirm – confirmation of apoptotic unfolded protein response (CHOP) activators; shares compounds with CHOP UPR activ; CHO-CHOP cells, CHOP-luciferase reporter luminescence; percent of tunicamycin response, DMSO as zero; activation, % at 10 µM; 1,000 tested, 64% active; in the data active = activation above about 33%;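 also: 0% = DMSO wells and 100% = tunicamycin 10 µg/mL wells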
* = called active by the depositor. The sample as a whole holds a higher share of hits than the screen did.

What do the screens show for `CC1CN(C(=O)COC(=O)c2ccccc2O)CC(C)O1` (centres undefined)?
697 NFkB inh: -3.5; CHOP UPR activ: 1.2; UPR XBP1 act: -0.4; Jurkat NFkB inh: -3.9

What do the screens show for `Cc1cc(O)c(-c2cc(O)c(C)cc2O)cc1O`?
697 NFkB inh: -16.2; CHOP UPR activ: 74.1*; CHOP inh: -153.8; UPR XBP1 act: -8.0; Jurkat NFkB inh: 11.7; UPR CHOP confirm: 135.6*

What do the screens show for `C=CCN=c1scc(-c2ccco2)n1/N=C/c1ccc(O)c(O)c1O`?
697 NFkB inh: -87.7; CHOP UPR activ: 161.1*; CHOP inh: -80.9; UPR XBP1 act: 2.8; Jurkat NFkB inh: -37.2; UPR CHOP confirm: 63.5*

What do the screens show for `c1ccc(-c2nc(NCc3ccco3)c3ccccc3n2)nc1`?
697 NFkB inh: 11.4; CHOP UPR activ: 67.1*; CHOP inh: 66.0; UPR XBP1 act: 5.9; Jurkat NFkB inh: 7.1; UPR CHOP confirm: 8.1

How did CCCC(=O)Nc1nc(C(=O)OCC)cs1 do in these assays?
697 NFkB inh: -11.0; CHOP UPR activ: 0.1; CHOP inh: -2.7; UPR XBP1 act: 1.5; Jurkat NFkB inh: -17.4

How did Cn1c(SCC(=O)NCC2CCCO2)ncc(C(=O)Nc2ccc(Cl)cc2)c1=O (centres undefined) do in these assays?
697 NFkB inh: -38.3; CHOP UPR activ: 158.0*; UPR XBP1 act: 4.9; Jurkat NFkB inh: -36.5; UPR CHOP confirm: 137.6*

Results for CCSC1(SCC)N=C(N)C2(C#N)C(c3ccc(OC)c(OC)c3OC)C12C#N (centres undefined) ?
697 NFkB inh: 13.5; CHOP UPR activ: 214.2*; CHOP inh: -12.6; UPR XBP1 act: 19.9; Jurkat NFkB inh: 16.6; UPR CHOP confirm: 307.2*

What do the screens show for `COc1ccc(CNCCC(c2ccc(F)cc2)c2ccc(OC)cc2)cc1` (centres undefined)?
697 NFkB inh: 6.5; CHOP UPR activ: -1.0; CHOP inh: 67.7; UPR XBP1 act: -2.9; Jurkat NFkB inh: -2.0

What do the screens show for `O=C1c2cc(F)ccc2-n2c1nc1ccccc1c2=O`?
697 NFkB inh: -45.9; CHOP UPR activ: 77.2*; UPR XBP1 act: 12.3; Jurkat NFkB inh: 45.7; UPR CHOP confirm: 30.1

What do the screens show for `O=C(N/N=C/c1ccccn1)c1cc(-c2ccccc2)nc2ccccc12`?
697 NFkB inh: -7.5; CHOP UPR activ: 133.4*; CHOP inh: 2.7; UPR XBP1 act: -4.0; Jurkat NFkB inh: -15.2; UPR CHOP confirm: 130.9*

What do the screens show for `COc1ccccc1CNC(=O)COC(=O)COc1ccccc1F`?
697 NFkB inh: 4.9; CHOP UPR activ: -1.5; UPR XBP1 act: 0.1; Jurkat NFkB inh: -1.9

How did NC(=O)CC(NC(=O)c1cccc(Br)c1)c1ccc(N2CCN(c3ccc(F)cc3)CC2)c([N+](=O)[O-])c1 (centres undefined) do in these assays?
697 NFkB inh: -22.9; CHOP UPR activ: -2.3; UPR XBP1 act: 0.2; Jurkat NFkB inh: 13.6

Results for Cc1ccc(-n2ccnc(SCC(=O)NC3CCCCC3)c2=O)cc1F ?
697 NFkB inh: -36.2; CHOP UPR activ: -1.9; UPR XBP1 act: -0.3; Jurkat NFkB inh: -10.7

How did CC1=Nn2c(nnc2-c2cc(-c3ccccc3)n[nH]2)SC1 do in these assays?
697 NFkB inh: 12.1; CHOP UPR activ: -1.2; CHOP inh: 10.1; UPR XBP1 act: -1.9; Jurkat NFkB inh: 7.9

How did Cc1ccc(/C=C/C(=O)N2CC(C)CC(C)C2)o1 (centres undefined) do in these assays?
697 NFkB inh: -9.9; CHOP UPR activ: 68.5*; CHOP inh: 18.2; UPR XBP1 act: 0.4; Jurkat NFkB inh: 7.1; UPR CHOP confirm: 2.3

Results for CCC1CCc2c(sc(N)c2C(N)=O)C1 (centres undefined) ?
697 NFkB inh: 2.2; CHOP UPR activ: -1.8; CHOP inh: 25.3; UPR XBP1 act: -3.5; Jurkat NFkB inh: 7.8

How did CCc1ccc(NC(=O)CSc2nc3n[nH]c(C)c3c(=N)n2-c2cccc(OC)c2)cc1 do in these assays?
697 NFkB inh: 3.8; CHOP UPR activ: 10.6; CHOP inh: 45.2; UPR XBP1 act: 14.0; Jurkat NFkB inh: 19.5

How did CC(C)=CCc1c(O)ccc2c1OC(c1ccc(O)c(O)c1)CC2=O (centres undefined) do in these assays?
697 NFkB inh: -15.9; CHOP UPR activ: 68.7*; CHOP inh: 41.2; UPR XBP1 act: 15.2; Jurkat NFkB inh: 18.1; UPR CHOP confirm: 27.1

What do the screens show for `Cc1ccc(NC(=O)c2ccc([N+](=O)[O-])o2)cc1S(=O)(=O)N1CCOCC1`?
697 NFkB inh: -2.6; CHOP UPR activ: 82.4*; CHOP inh: -130.4; UPR XBP1 act: -0.2; Jurkat NFkB inh: 8.7; UPR CHOP confirm: 39.6*

Results for N#CCC(=O)N/N=C\c1ccccc1OC/C=C/c1ccccc1 ?
697 NFkB inh: -107.9; CHOP UPR activ: 4.4; UPR XBP1 act: 5.1; Jurkat NFkB inh: -66.9

What do the screens show for `COCc1ccc(C(=O)NC2CCCN(Cc3ccccc3F)C2)o1` (centres undefined)?
697 NFkB inh: 12.6; CHOP UPR activ: 0.3; UPR XBP1 act: -3.3; Jurkat NFkB inh: -2.9

How did Cc1ccc(C(=O)NC(=S)Nc2ccccc2N2CCOCC2)cc1C do in these assays?
697 NFkB inh: 4.5; CHOP UPR activ: 1.5; UPR XBP1 act: -3.2; Jurkat NFkB inh: 9.7

Results for Cc1oc2c(c1C(=O)c1ccccc1)C(=O)C(=O)c1ccccc1-2 ?
697 NFkB inh: 2.4; CHOP UPR activ: 67.4*; UPR XBP1 act: -1.1; Jurkat NFkB inh: -25.2; UPR CHOP confirm: -2.5

How did N#CC1=C(N)OC2=C(CC/C2=C\c2ccccc2)C1c1ccccc1 (centres undefined) do in these assays?
697 NFkB inh: -1.1; CHOP UPR activ: 104.2*; CHOP inh: 58.4; UPR XBP1 act: 3.4; Jurkat NFkB inh: -1.0; UPR CHOP confirm: 180.0*

How did CCC(=O)Nc1ccc(C(=O)CN2C(=O)NC3(CCOc4ccccc43)C2=O)cc1 (centres undefined) do in these assays?
697 NFkB inh: 6.1; CHOP UPR activ: 2.0; UPR XBP1 act: -1.3; Jurkat NFkB inh: -9.5

What do the screens show for `CC(NC(=O)CN(c1cccc(C(F)(F)F)c1)S(=O)(=O)c1ccc(Cl)c([N+](=O)[O-])c1)c1ccccc1` (centres undefined)?
697 NFkB inh: 6.8; CHOP UPR activ: 103.7*; CHOP inh: -33.4; UPR XBP1 act: 3.5; Jurkat NFkB inh: -0.3; UPR CHOP confirm: 140.0*

What do the screens show for `COc1ccc(S(=O)(=O)N2CCC(C(=O)NC3CCCCC3)CC2)cc1C`?
697 NFkB inh: 14.4; CHOP UPR activ: 0.4; UPR XBP1 act: -0.6; Jurkat NFkB inh: -8.4

How did CCNc1ccccc1CP(=O)(c1ccccc1)c1ccccc1O (centres undefined) do in these assays?
697 NFkB inh: 0.3; CHOP UPR activ: 186.5*; UPR XBP1 act: -1.1; Jurkat NFkB inh: 3.3; UPR CHOP confirm: 36.8*
